Only some compounds are listed: those with a hit (about 1.8% of all), similar ones and a draw of the others.
NSD2 HMT inh: NSD2 histone methyltransferase inhibitors, primary screen, biochemical, AlphaScreen, single concentration, set 2; AID 743445, 2014; NSD2 peptide methylation, 120 min; inhibition, % at 12.5 µM; actives 0.54% (n = 310,000); in the data active means inhibition above about 50%
UHRF1 MBD2 ctr: UHRF1 methylated DNA binding inhibitors, primary screen, counter-screen for MBD2 inhibitor project, biochemical, TR-FRET, human UHRF1, single concentration | actives 0.75% (n = 370,000) | E3 ubiquitin-protein ligase UHRF1 (Homo sapiens), Q96T88 | UHRF1 binding to methylated oligo | inhibition, % at 4.4 µM;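 further: UHRF1 SRA domain binding a hemimethylated CpG hairpin DNA probe; 0% = median of test compound wells and 100% = reference inhibitor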
TDP2 absorb: human TDP2 enzyme inhibitors, primary screen, biochemical, epi absorbance, recombinant enzyme. Tyrosyl-DNA phosphodiesterase 2 (Homo sapiens), O95551. T5PNP hydrolysis, p-nitrophenol absorbance 415 nm. inhibition, % at 12.8 µM. actives 0.34% (n = 370,000);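 active means inhibition above the mean of all tested compounds plus 3 SD, set per campaign, cut at about 25% in these data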;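 further: 0% = DMSO with enzyme and 100% = buffer with substrate but no TDP2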
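System – recombinant human TDP2 · Amount – 120 nM TDP2 per well · Buffer or medium – Mg2+-containing Tris-HCl buffer, pH 7.5 · Reagent – T5PNP substrate, 5 mM · Dosing – 12.8 µM single point, 1% DMSO · Incubation – 2 h at 37 °C · Measured by – epi absorbance · Read-out basis – percent inhibition · Benchmarks – high control without enzyme, low control DMSO plus TDP2 · Repeats – singlicate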
LEDGF integ inh: blockers of LEDGF/p75-dependent integrase strand transfer – biochemical, TR-FRET, high throughput, primary screen. HIV-1 integrase (with human LEDGF/p75). TR-FRET IN-LEDGF/p75 DNA integration, Eu/Cy5. inhibition, % at 3.7 µM. actives 0.64% (n = 370,000);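 active means inhibition above the screen-wide mean plus 3 SD, cut at about 13% in these data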;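 further: signal is the Cy5 over europium emission ratio at 671 and 618 nm; 0% = plate median of compound wells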
CASP6 VEID inh: human caspase-6 inhibitors, primary screen, biochemical, VEID-R110 fluorescence, single point, set 2 | P55212 | purified caspase-6, Z-VEID-R110 cleavage fluorescence | inhibition, % at 12.5 µM | actives 0.53% (n = 350,000) | AID 686996, 2013;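 active means mean inhibition across replicates at least about 35%, with every replicate also reaching that limit, limit read from the data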;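 further: 0% = median of neutral control wells and 100% = no fluorescence left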
MBD2 DNA inh: inhibitors of MBD2 binding to methylated DNA, primary screen, biochemical, TR-FRET, DNA-binding domain, human | Methyl-CpG-binding domain protein 2 (Homo sapiens), Q9UBB5 | MBD2 binding to methylated oligonucleotide | inhibition, % at 4.4 µM | actives 0.31% (n = 370,000); in the data active means inhibition above about 13%
Target sequence (Q9UBB5 whole entry, looked up, the tested form may be a part): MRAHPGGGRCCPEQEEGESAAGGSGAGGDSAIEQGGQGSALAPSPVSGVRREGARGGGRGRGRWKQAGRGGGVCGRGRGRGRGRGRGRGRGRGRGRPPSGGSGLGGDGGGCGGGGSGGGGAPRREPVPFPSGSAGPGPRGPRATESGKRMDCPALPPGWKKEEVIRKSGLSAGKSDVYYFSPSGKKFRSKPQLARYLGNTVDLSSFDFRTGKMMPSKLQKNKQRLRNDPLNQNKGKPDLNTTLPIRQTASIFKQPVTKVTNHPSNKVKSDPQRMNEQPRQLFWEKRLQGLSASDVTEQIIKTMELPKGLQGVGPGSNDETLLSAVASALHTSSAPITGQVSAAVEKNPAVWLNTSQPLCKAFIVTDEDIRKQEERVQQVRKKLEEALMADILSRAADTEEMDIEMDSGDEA
UHRF1 ctr MBD2: UHRF1 methylated DNA binding inhibitors, counter-screen for MBD2 inhibitor project, biochemical, TR-FRET, human UHRF1; shares compounds with MBD2 DNA inh; UHRF1 binding to methylated oligonucleotide; inhibition, % at 4.4 µM; actives 25% (n = 1,000); AID 720530, 2013;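 further: UHRF1 SRA domain binding a labeled hemimethylated CpG hairpin DNA; 0% = vehicle only and 100% = reference inhibitor with vehicle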
MBD2 confirm: inhibitors of MBD2 binding to methylated DNA, confirmation, biochemical, TR-FRET, DNA-binding domain, human; inhibition, % at 4.4 µM; shares compounds with MBD2 DNA inh; TR-FRET MBD2-DBD binding to methylated oligonucleotide; AID 720531, 2013; actives 26% (n = 1,000); in the data active means inhibition above about 14%
* = called active by the depositor. Unless noted, no stated cut-off is given here; in the data, active means inhibition above about 21%; inactive means the rest.

`O=C1NC(=O)N(Cc2ccco2)C(=O)/C1=C\c1cccn1CCOc1ccc(Cl)cc1` gave NSD2 HMT inh 19, UHRF1 MBD2 ctr 55*, TDP2 absorb 16, LEDGF integ inh 61*, CASP6 VEID inh 68* and MBD2 DNA inh 2.
Screening Cn1c(O)c(/C=C2\C=c3ccccc3=NC2=O)c(=O)n(C)c1=O returned NSD2 HMT inh 2, UHRF1 MBD2 ctr 75*, TDP2 absorb 12, LEDGF integ inh -2, CASP6 VEID inh 6 and MBD2 DNA inh -5.
For CCC(=O)N1[C@@H]2c3ccc(-c4cccc(F)c4)c(=O)n3C[C@H]1[C@H](CO)[C@H]2C(=O)OC the results were CASP6 VEID inh 2.
`Fc1ccc(CNCCc2ccccc2F)cc1` gave UHRF1 MBD2 ctr 0, TDP2 absorb 6, LEDGF integ inh -4, CASP6 VEID inh -1 and MBD2 DNA inh 1.
C=CCN1C(=O)NC(=O)/C(=C\c2ccc(-c3ccccc3[N+](=O)[O-])o2)C1=O was read as NSD2 HMT inh 4, UHRF1 MBD2 ctr 56*, TDP2 absorb 12, LEDGF integ inh 4, CASP6 VEID inh 11 and MBD2 DNA inh 3.
`COC(=O)C1=C(c2c(C)noc2C)C[C@@H]2CC[C@H]1N2C(=O)N1CCC(O)CC1` gave UHRF1 MBD2 ctr 0, TDP2 absorb 9, LEDGF integ inh 0, CASP6 VEID inh 2, MBD2 DNA inh 28*, UHRF1 ctr MBD2 4 and MBD2 confirm 2.
`COC(=O)[C@H]1[C@H](CO)[C@H]2Cn3c(ccc(/C=C/c4ccccc4)c3=O)[C@@H]1N2Cc1ccccc1F` gave CASP6 VEID inh -4.
CCCC#Cc1ccc([C@H]2[C@@H](CO)N3CCCCN(C(=O)Cc4ccccn4)C[C@@H]23)cc1 was read as CASP6 VEID inh 1.
For CCCCn1nnnc1C(CCSC)N1CCC(n2c(=O)[nH]c3ccccc32)CC1 (stereo not drawn) the results were UHRF1 MBD2 ctr 1, TDP2 absorb -3, LEDGF integ inh -4, CASP6 VEID inh 50* and MBD2 DNA inh -2.
Screening CC(Cc1cccs1)NCc1ccccc1 (stereo not drawn) returned UHRF1 MBD2 ctr 29*, TDP2 absorb -2, LEDGF integ inh -2, CASP6 VEID inh -3 and MBD2 DNA inh 0.
